This passage reports cytotoxicity results from ChEMBL document CHEMBL4513216, “Probing the Open Global Health Chemical Diversity Library for Multistage-Active Starting Points for Next-Generation Antimalarials” (ACS Infect Dis, 2020).

Molecules are shown by their SMILES.

The series is described as follows: Toxicity liver stage against HepG2, at 10uM. Also on record: test concentration 10 uM, cell line HepG2-A16-CD81EGFP. The format is cell-based. The conditions noted are these: human, HepG2-A16-CD81EGFP cells; read-out: INHIBITION
Put shortly:
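Uninfected HepG2-A16-CD81EGFP cells, 3 × 10^3 per well, 1536-well, plated on prespotted compound at 10 μM final, parasite-free screening media added to match infected plates; puromycin 10 μM positive, DMSO 0.5% negative; run in parallel with 48 h PbLuc assay at 37 °C, 5% CO2; viability by CellTiter-Glo luminescence, normalized to controls.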
On to `O=C(NC[C@H]1OC[C@@H](NCc2ccccc2)[C@@H]1O)Nc1ccccc1`, for which the cytotoxicity at 10 µM came out at 1.97%.
For `COCCNC(=O)c1nc(NS(=O)(=O)c2ccccc2)sc1C`, the cytotoxicity at 10 µM turned out to be 9.18%.
Regarding `Cc1nc(C(=O)N2CCN(S(C)(=O)=O)CC2)c(-c2cccc(F)c2)s1`, the cytotoxicity at 10 µM turned out to be 1.37%.
To `Cc1cc(NC(=O)Cn2cnc(-c3cccs3)cc2=O)sn1` belongs 0.0962%.
As to `COc1ncc(NS(=O)(=O)c2ccc(F)cc2F)cn1`, the cytotoxicity at 10 µM was -3.96%.
The result for `O=C(NCCSCc1ccco1)c1ccc(N2CCOCC2)cc1` reads -0.971%.
The result for `Cc1nccc([C@H]2C[C@@H]3CCN(S(=O)(=O)N(C)C)C[C@H]3O2)n1` reads -10.8%.
The result for `COCCN1C(=O)[C@]2(CC[C@@H]3CN(C(=O)NCC(C)C)C[C@@H]32)N=C1C` reads -11.8%.
On to `O=C(c1cccnc1)N1CCc2[nH]nc(Nc3ccccc3)c2C1`, for which the cytotoxicity at 10 µM worked out at 6.83%.
Regarding `CC(=O)N1CC(C)CN(Cc2ccon2)c2ccccc21` (stereo not given), the cytotoxicity at 10 µM was found to be 2%.
Turning to `COc1c(C2CCCN2c2ncnc3c2CCC3)c(C)nn1C` (stereo not given), the cytotoxicity at 10 µM was 10.5%.
Regarding `CC(C)CN(CC(=O)O)C(=O)c1ccc(F)cc1`, the cytotoxicity at 10 µM is -2.83%.
In the case of `COC(=O)CN(C(=O)c1ccc(Cl)o1)c1cccc(F)c1`, the cytotoxicity at 10 µM was determined as 6.11%.
To `Cc1ncc2c(n1)CN(c1ncnc3[nH]ccc13)CC2` belongs -8.92%; to `CCn1cc(C(=O)N2CCCN(c3cccnn3)CC2)c2ccccc21`, -0.418%.
On to `O=C(CCn1cccn1)NS(=O)(=O)N1CCCc2ccccc21`, for which the cytotoxicity at 10 µM worked out at 5.65%.
The result for `O=C(NCCN1CCOCC1)c1cc(-c2ccc(Cl)s2)[nH]n1` reads -6.58%; that for `CCN1CCCN(c2ccc(-n3ccc(C)n3)nn2)CC1`, -0.553%; that for `CCN1CCN(c2ccc(F)cc2C(C)NCc2ccnn2C)CC1` (stereo not given), -8.33%.
On to `Cc1n[nH]c(C2CN(C(=O)c3ccon3)CCO2)n1` (stereo not given), for which the cytotoxicity at 10 µM was -8.27%.
On to `Cc1cccc(-c2nnc(C(C)NCCn3cc(C)cn3)o2)c1` (stereo not given), for which the cytotoxicity at 10 µM is -8.32%.
Consider `Cc1ccc(CN(C(=O)c2cccc(NC(N)=O)c2)C2CC2)o1`, for which the cytotoxicity at 10 µM turned out to be 2.69%.
For the compound `CC(C)Cn1cncc1CNC1CCCNC1` (stereo not given), the cytotoxicity at 10 µM was -0.391%.
Regarding `COc1cccc(CN2CC(=O)N(c3ccccc3C)CC2C)c1OC` (stereo not given), the cytotoxicity at 10 µM turned out to be 2.24%.
For `CC(C)c1nccn1C(C)C(=O)NC1Cc2ccccc2C1` (stereo not given), the cytotoxicity at 10 µM is -5.03%.
`CNc1nc(C(=O)N2CCC3(CCCN(C)C3=O)C2)cs1` (stereo not given): the cytotoxicity at 10 µM is -8.57%.
Consider `CCc1cnc(C)nc1NC(CC)c1cnn(C)c1` (stereo not given), for which the cytotoxicity at 10 µM was -11.7%.
Take `CSCc1noc(Cn2ncn3cccc3c2=O)n1`: the cytotoxicity at 10 µM came out at 4.44%.
With `O=C(O)[C@@H]1CN(C(=O)CC2CCCC2)C[C@H]1c1ccc(F)cc1`, the cytotoxicity at 10 µM is -10.2%.
`COCCOc1cccc(CNC(=O)CN2CCN(C)CC2C)c1` (stereo not given): the cytotoxicity at 10 µM was -4.07%.
Take `Cc1ccc(C(=O)N(C)Cc2ccc3c(c2)OCO3)c(=O)[nH]1`: the cytotoxicity at 10 µM was -12%.
In the case of `Cc1noc(C)c1CC(=O)N1CCC(Nc2cccnn2)CC1`, the cytotoxicity at 10 µM is -15.8%.
`c1cnnc(NCC2CN(Cc3cccc4c3OCCO4)CCO2)c1` (stereo not given): the cytotoxicity at 10 µM is -9.93%.
`CC(C)CN1CCC(C(=O)Nc2cc(C(F)(F)F)c[nH]c2=O)CC1`: the cytotoxicity at 10 µM was -11.3%.
The result for `CC(C)(C)c1nnc(CN2CCCC2c2noc(C3CC3)n2)o1` (stereo not given) reads -2.75%; that for `CCc1nc(C2CCCN2C(=O)CCc2cccs2)no1` (stereo not given), -3.19%; that for `CC(C)c1nc(C2CCCN2CC(=O)N2CCc3ccccc32)no1` (stereo not given), -5.84%.
The result for `OC(COCc1cccs1)CN1CCC(c2ccn[nH]2)CC1` (stereo not given) reads -2.66%; that for `COc1cccc(-n2c(C)cc(C(=O)O)c2C)c1`, -8.65%.
For the compound `O=C(c1ccc2c(c1)CCCC2)N1CCOCC1c1ncon1` (stereo not given), the cytotoxicity at 10 µM is -7%.
